In ChEMBL document CHEMBL1155785 (Bioorg Med Chem, 2008):
The source made the active and inactive calls. No cut-off for these calls is given here.

Key:
[1] = target: T1, Receptor-type tyrosine-protein phosphatase F (Homo sapiens, UniProt P10586); experiment: Inhibition of human recombinant LAR upto 100 uM; conditions: in the assay text read “at 20 ug/mL” for “upto 100 uM”
Outline: (§1)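 Recombinant LAR (300 nM) was preincubated 10 min with inhibitor in DMSO in pH 8.0 buffer (50 mM Tris, 50 mM NaCl, 2 mM EDTA, 2 mM DTT). Reaction was started with pH 6.0 MES substrate buffer holding 2 mM pNPP, at room temperature. pNP release was read continuously at 405 nm, using the initial linear rate. IC50 came from a Hill-equation nonlinear fit, mean ± SD of three replicates.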

[2] = target: T1, Receptor-type tyrosine-protein phosphatase F; experiment: Inhibition of human recombinant LAR at 20 ug/mL
Outline: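 Single-concentration test at 20 µg/mL. Recombinant LAR (300 nM) was preincubated 10 min with compound at pH 8.0 (Tris/NaCl/EDTA/DTT). Hydrolysis of 2 mM pNPP (stock in substrate buffer) was then followed at pH 6.0 MES buffer, room temperature. Initial rate was taken at 405 nm and expressed as % inhibition.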

[3] = target: T1, Receptor-type tyrosine-protein phosphatase F; experiment: Inhibition of LAR; outline: as §1
[4] = target: T1, Receptor-type tyrosine-protein phosphatase F; experiment: Inhibition of human recombinant LAR
[5] = target: T2, Receptor-type tyrosine-protein phosphatase C (Homo sapiens, UniProt P08575); experiment: Inhibition of CD45
T2 sequence (P08575 whole entry): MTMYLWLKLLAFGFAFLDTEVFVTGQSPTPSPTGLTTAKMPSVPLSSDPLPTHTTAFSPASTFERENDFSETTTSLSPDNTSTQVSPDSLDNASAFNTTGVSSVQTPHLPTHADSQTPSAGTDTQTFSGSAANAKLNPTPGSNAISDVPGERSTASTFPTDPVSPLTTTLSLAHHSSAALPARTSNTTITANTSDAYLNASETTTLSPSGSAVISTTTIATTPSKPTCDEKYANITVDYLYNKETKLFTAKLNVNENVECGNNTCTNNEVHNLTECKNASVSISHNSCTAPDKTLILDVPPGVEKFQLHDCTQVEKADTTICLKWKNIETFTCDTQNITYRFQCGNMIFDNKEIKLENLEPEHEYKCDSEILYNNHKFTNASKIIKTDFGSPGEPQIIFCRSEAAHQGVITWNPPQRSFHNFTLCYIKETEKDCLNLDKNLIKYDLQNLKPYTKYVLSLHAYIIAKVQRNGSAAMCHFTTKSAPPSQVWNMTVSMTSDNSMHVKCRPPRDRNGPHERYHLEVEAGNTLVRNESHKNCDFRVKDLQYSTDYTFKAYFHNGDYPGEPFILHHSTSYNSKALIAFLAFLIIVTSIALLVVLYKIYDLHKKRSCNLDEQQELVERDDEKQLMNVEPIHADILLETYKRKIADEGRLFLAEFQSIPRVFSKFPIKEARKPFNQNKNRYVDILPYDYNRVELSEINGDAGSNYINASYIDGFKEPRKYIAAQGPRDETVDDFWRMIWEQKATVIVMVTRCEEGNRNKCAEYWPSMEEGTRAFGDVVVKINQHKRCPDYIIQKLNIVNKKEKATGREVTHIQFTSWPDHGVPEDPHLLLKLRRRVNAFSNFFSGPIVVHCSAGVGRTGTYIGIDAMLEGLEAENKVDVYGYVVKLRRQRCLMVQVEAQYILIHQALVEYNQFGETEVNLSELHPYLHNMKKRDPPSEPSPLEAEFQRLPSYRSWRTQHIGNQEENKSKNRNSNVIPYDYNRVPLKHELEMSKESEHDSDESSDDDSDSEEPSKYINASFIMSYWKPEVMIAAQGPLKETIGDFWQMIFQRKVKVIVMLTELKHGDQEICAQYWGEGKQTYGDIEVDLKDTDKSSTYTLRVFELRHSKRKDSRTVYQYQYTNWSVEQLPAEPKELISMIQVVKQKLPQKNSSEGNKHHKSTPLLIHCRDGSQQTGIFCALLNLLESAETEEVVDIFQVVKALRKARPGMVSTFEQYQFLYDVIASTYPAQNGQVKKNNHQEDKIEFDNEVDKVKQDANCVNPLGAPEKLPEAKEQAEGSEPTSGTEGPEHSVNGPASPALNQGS

[6] = target: T3, Tyrosine-protein phosphatase non-receptor type 1 (Homo sapiens, UniProt P18031); experiment: Inhibition of PTP1B
T3 sequence (P18031 whole entry): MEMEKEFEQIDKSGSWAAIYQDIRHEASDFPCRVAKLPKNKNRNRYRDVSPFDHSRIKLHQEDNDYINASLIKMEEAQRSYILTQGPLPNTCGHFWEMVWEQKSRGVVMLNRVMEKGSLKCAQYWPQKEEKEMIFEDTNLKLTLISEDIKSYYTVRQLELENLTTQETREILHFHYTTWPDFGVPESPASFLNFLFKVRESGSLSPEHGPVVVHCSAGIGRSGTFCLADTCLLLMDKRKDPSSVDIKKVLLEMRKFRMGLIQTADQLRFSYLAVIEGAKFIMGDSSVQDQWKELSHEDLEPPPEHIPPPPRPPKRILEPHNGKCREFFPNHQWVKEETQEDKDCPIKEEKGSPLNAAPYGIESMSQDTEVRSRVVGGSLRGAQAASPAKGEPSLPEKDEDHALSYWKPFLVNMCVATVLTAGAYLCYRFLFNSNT

[7] = target: T4, Tyrosine-protein phosphatase non-receptor type 2 (Homo sapiens, UniProt P17706); experiment: Inhibition of TCPTP
T4 sequence (P17706 whole entry): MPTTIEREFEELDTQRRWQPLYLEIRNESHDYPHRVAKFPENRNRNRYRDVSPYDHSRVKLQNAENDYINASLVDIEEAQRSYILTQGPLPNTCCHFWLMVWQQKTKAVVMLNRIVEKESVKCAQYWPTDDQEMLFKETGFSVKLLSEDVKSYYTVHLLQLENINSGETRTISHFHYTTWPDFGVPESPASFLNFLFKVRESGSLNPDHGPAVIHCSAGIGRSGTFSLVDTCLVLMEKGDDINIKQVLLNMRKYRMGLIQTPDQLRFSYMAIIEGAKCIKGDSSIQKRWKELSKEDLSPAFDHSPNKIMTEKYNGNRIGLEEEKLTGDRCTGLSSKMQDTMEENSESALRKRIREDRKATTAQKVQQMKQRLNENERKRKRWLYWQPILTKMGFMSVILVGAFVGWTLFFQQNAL

[8] = Inhibition of Yersinia PTPase; set-up: species or system Yersinia sp.
[9] = target: T1, Receptor-type tyrosine-protein phosphatase F; experiment: Inhibition of dialyzed human LAR assessed as recovery of enzyme activity at 20 uM after 24 hrs
Outline: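 LAR (1500 nM) was preincubated 10 min at pH 8.0 with 20 µM inhibitor or 2% DMSO, then dialyzed against enzyme buffer. Aliquots were withdrawn at set times up to 24 h and assayed for pNPP phosphatase activity at pH 6.0, read at 405 nm.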

T1 sequence (P10586 whole entry): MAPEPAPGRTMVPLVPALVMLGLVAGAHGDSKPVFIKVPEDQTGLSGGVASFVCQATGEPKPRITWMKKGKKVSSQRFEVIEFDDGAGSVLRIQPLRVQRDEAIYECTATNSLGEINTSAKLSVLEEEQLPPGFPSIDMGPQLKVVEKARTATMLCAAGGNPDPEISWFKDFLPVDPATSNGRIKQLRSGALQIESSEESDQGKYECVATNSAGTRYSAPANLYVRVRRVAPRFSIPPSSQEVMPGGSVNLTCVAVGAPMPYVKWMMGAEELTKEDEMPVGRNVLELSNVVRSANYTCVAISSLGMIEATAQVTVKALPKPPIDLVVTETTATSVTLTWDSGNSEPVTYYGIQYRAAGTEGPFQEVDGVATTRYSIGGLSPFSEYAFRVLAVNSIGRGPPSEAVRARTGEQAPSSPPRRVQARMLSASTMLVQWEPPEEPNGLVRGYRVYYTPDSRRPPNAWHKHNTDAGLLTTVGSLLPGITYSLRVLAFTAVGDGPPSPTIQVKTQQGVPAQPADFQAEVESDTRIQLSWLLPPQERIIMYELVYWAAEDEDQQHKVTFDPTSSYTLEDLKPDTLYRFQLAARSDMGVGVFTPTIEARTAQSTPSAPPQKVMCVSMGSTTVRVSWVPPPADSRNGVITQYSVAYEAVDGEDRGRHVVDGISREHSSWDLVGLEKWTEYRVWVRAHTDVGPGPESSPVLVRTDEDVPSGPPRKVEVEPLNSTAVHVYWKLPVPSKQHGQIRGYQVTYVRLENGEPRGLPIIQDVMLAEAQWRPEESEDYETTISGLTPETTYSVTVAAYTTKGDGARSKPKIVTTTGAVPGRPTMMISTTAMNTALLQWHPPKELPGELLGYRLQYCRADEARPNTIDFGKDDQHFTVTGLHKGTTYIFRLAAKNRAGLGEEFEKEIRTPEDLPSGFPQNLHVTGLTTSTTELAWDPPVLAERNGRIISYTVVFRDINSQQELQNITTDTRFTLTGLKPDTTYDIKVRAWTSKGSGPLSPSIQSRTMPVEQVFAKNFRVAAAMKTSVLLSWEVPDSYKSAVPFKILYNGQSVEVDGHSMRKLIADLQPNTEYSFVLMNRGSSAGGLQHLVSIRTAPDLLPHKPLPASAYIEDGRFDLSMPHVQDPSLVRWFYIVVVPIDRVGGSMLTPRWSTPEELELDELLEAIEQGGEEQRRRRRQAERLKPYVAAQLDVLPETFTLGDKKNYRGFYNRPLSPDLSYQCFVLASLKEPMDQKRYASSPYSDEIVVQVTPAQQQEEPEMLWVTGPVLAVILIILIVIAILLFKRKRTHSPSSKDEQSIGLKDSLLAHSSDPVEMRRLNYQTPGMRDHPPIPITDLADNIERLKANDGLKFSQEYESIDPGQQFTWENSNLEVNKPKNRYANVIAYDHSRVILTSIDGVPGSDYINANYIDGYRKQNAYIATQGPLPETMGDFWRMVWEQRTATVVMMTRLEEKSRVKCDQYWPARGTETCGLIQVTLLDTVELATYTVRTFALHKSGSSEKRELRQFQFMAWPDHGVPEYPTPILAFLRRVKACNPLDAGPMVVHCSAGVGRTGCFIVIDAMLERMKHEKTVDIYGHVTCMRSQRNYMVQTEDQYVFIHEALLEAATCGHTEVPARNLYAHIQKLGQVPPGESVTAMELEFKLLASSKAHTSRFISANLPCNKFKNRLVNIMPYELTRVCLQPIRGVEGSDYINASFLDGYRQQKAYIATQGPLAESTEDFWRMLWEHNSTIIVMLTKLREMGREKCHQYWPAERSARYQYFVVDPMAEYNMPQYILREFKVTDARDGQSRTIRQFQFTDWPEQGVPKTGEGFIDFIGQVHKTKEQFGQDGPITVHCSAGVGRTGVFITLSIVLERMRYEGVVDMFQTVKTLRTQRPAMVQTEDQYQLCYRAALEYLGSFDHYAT

**Q.** With `COC(=O)c1ccc(OC)c(C=O)c1CC=O` as the molecule, how does the Activity [1] read?
**A.** inactive

**Q.** And the inhibition [2]?
**A.** < 5%

**Q.** Which IC50 [3] does the source give for `O=C(O)COc1c(C(=O)O)sc(-c2ccc(NC(=O)c3cccnc3)cc2)c1Br` here?
**A.** 320000 nM

**Q.** For `COc1ccc(C(=O)O)c(CCO)c1CO`, which Activity [1] is on record?
**A.** inactive

**Q.** And the inhibition [2]?
**A.** < 5%

**Q.** With `COc1c(C=O)c2c(c3c1CC(C)(C)C3)C(=O)OC(O)C2` (stereo unspecified) as the molecule, how does the IC50 [4] read?
**A.** 1530 nM

**Q.** Which inhibition [2] does the source give for `COc1ccc2c(c1)CC(O)OC2=O` (stereo unspecified) here?
**A.** < 5%

**Q.** Which Activity [1] does the source give for `COC(=O)c1ccc(OC)c(CO)c1CCO` here?
**A.** inactive

**Q.** And the inhibition [2]?
**A.** < 5%

**Q.** Which IC50 [5] does the source give for `O=C(O)COc1c(O)cc(-c2cc(C(F)(F)F)cc(C(F)(F)F)c2)cc1OCc1cccc(C(F)(F)F)c1` here?
**A.** 280 nM

**Q.** What about the IC50 [6] of the same molecule?
**A.** 2000 nM

**Q.** And the IC50 [3]?
**A.** 116000 nM

**Q.** With `COc1ccc2c(c1C=O)CCOC2=O` as the molecule, how does the inhibition [2] read?
**A.** < 5%

**Q.** What does the source list for `CSc1ccnc(C[S+]([O-])c2nc3cc(OC(C)C)ccc3[nH]2)c1` (stereo unspecified)?
**A.** IC50 [3]: 18200 nM; IC50 [7]: 680 nM

**Q.** Which IC50 [8] does the source give for `O=C(O)C(=O)c1ccc(OCc2cc(COc3ccc(C(=O)C(=O)O)cc3)cc(COc3ccc(C(=O)C(=O)O)cc3)c2)cc1` here?
**A.** 1700 nM

**Q.** With `COc1ccc2c(c1C=O)CC(O)OC2` (stereo unspecified) as the molecule, how does the Activity [9] read?
**A.** Active

**Q.** And the inhibition [2]?
**A.** 20%

**Q.** For `COc1ccc2c(c1C=O)CC(O)OC2=O` (stereo unspecified), which IC50 [4] is on record?
**A.** 21800 nM

**Q.** What does the source list for `CC(=O)NC(Cc1ccc(N(C(=O)C(=O)O)c2ccccc2C(=O)O)c2ccccc12)C(=O)NCCCCCOc1cc2ccccc2cc1C(=O)O` (stereo unspecified)?
**A.** Ki [3]: 1300 nM; Ki [7]: 49 nM
